According to ChEMBL document CHEMBL2157999, “Potent small molecule Hedgehog agonists induce VEGF expression in vitro” (Bioorg Med Chem, 2012):
Active and inactive are the calls of the source. The rule behind the calls is not given here.

How the values were obtained:
[1] = target: Sonic hedgehog protein (Mus musculus) (UniProt Q62226); assay: Activation of Shh pathway in mouse Shh-Light II cells assessed as induction of gli1 expression at 1 uM after 48 hrs by […] luminescence assay; format: functional, cell-based
Procedure, shortened: (§1)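 Shh-Light II cells were given compounds from DMSO stocks (final DMSO 0.1%; top concentration 1000 nm) for 48 h, then PBS-washed and lysed. Gli reporter luminescence was measured by dual-luciferase and normalized to constitutive Renilla. EC50 came from a Hill-slope fit of RLU/s versus concentration. 2–4 independent experiments, each in technical triplicate.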

HUVEC [2] = assay: Induction of HUVEC proliferation after 48 hrs by BrdU-incorporation assay; format: functional, cell-based; conditions: Homo sapiens
Procedure, shortened: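 HUVEC were seeded at 5000 cells/well. After 24 h the medium was swapped for a compound dilution series (≤0.5% DMSO) and incubated 48 h. BrdU incorporation was read by chemiluminescent ELISA.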

HUVEC [3] = assay: Induction of angiogenesis in HUVEC assessed as formation of cell sprouts after 48 hrs by 3D spheroid angiogenesis assay; conditions: Homo sapiens
Sonic hedgehog protein = Sonic hedgehog protein (Mus musculus, UniProt Q62226); assay: Activation of Shh pathway in mouse Shh-Light II cells assessed as induction of gli1 expression after 48 hrs by […] luminescence assay; format: functional, cell-based; procedure, shortened: as §1
Sequence of Sonic hedgehog protein (Q62226 25-198 limits assumed): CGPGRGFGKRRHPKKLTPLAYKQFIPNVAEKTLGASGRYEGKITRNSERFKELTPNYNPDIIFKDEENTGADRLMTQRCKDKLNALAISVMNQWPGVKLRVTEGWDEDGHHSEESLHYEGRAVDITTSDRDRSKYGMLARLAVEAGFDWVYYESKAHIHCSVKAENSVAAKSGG

HUVEC [4] = assay: Cytotoxicity against HUVEC up to 10 uM after 24 hrs by WST-1 assay; format: cell-based; conditions: human
Procedure, shortened: (§2)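 HUVEC were seeded at 7500 cells/well and exposed to a compound concentration series (<0.5% DMSO) for 24 h. WST-1 was then added and incubated 24 h. Absorbance at 440 and 650 nm was read, and the absorbance difference was plotted against concentration.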

HUVEC [5] = assay: Cytotoxicity against HUVEC after 24 hrs by WST-1 assay; format: cell-based; conditions: Homo sapiens; procedure, shortened: as §2
[6] = target: Sonic hedgehog protein (Homo sapiens) (UniProt Q15465); assay: Activation of Shh pathway in human foreskin fibroblasts assessed as increase in VEGF expression after 48 hrs by ELISA
Sequence of Sonic hedgehog protein (Homo sapiens) (Q15465 24-197 limits assumed): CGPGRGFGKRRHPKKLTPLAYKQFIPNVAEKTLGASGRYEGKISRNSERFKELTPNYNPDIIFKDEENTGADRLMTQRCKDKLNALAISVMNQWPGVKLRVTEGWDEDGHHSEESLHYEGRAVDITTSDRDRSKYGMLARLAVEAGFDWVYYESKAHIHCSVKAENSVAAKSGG
Procedure, shortened: (§3)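 Primary foreskin fibroblasts were plated in DMEM with 10% FBS for 24 h, washed free of nonadherent cells and reseeded at 14000 cells/well. After 72 h the medium was replaced with compound (0.1–1.0 µm range, <0.1% DMSO). Cells were held 48 h at 37 °C, 5% CO2. Three independent experiments.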

[7] = target: Sonic hedgehog protein (Homo sapiens) (UniProt Q15465); assay: Activation of Shh pathway in human foreskin fibroblasts assessed as increase in VEGF expression at 0.1 to 1 uM after 48 hrs by ELISA relative to control; procedure, shortened: as §3
[8] = target: Sonic hedgehog protein (Homo sapiens) (UniProt Q15465); assay: Activation of Shh pathway in human foreskin fibroblasts assessed as induction of maximum VEGF expression at 0.5 uM after 48 hrs by ELISA relative to control; procedure, shortened: as §3
[9] = target: Sonic hedgehog protein (Homo sapiens) (UniProt Q15465); assay: Activation of Shh pathway in human foreskin fibroblasts assessed as induction of maximum VEGF expression at 1 uM after 48 hrs by ELISA relative to control; procedure, shortened: as §3
[10] = Ratio of compound IC50 to SAG IC50 for HUVEC; format: ADME, cell-based; conditions: human, HUVEC cells; read-out: Ratio IC50

## CN[C@H]1CC[C@H](N(Cc2cccc(-c3ccncc3)c2)C(=O)c2oc3ccccc3c2C)CC1
[1]
  Activity: inactive
HUVEC [2]
  Activity: inactive
HUVEC [3]
  Activity: inactive

## N#Cc1ccc(CN(C(=O)c2sc3ccccc3c2Cl)C2CCNCC2)cc1
[1]
  Activity: inactive
HUVEC [2]
  Activity: inactive
HUVEC [3]
  Activity: inactive

## Cc1c(C(=O)N(Cc2ccco2)C2CCNCC2)oc2ccccc12
[1]
  Activity: inactive
HUVEC [2]
  Activity: inactive
HUVEC [3]
  Activity: inactive

## CC(=O)Nc1ccc(CN(C(=O)c2sc3cc(F)ccc3c2Cl)C2CCNCC2)cc1
[1]
  Activity: inactive
HUVEC [2]
  Activity: inactive
HUVEC [3]
  Activity: inactive

## CN[C@H]1CC[C@H](N(Cc2ccnc3ccccc23)C(=O)c2sc3ccccc3c2Cl)CC1
[1]
  Activity: inactive
HUVEC [2]
  Activity: inactive
HUVEC [3]
  Activity: inactive

## CN[C@H]1CC[C@H](N(Cc2cccc(-c3ccncc3)c2)C(=O)c2sc3cc(Cl)ccc3c2Cl)CC1
[1]
  Activity: inactive
HUVEC [2]
  Activity: inactive
HUVEC [3]
  Activity: inactive

## CN[C@H]1CC[C@H](N(Cc2cccc(-c3ccncc3)c2)C(=O)c2ccc(-c3ccccc3)o2)CC1
Sonic hedgehog protein
  EC50: 53.8 nM
HUVEC [4]
  Activity: Non-toxic
HUVEC [2]
  Activity: inactive
HUVEC [3]
  Activity: inactive

## CN[C@H]1CC[C@H](N(Cc2cccc(-c3ccncc3)c2)C(=O)c2sc3ccccc3c2Cl)CC1
Sonic hedgehog protein
  EC50: 8.8 nM
HUVEC [4]
  Activity: Non-toxic
HUVEC [5]
  IC50: 22000 nM
[6]
  Activity: Dose-dependent effect
[7]
  fold change (FC): 7
[8]
  Activity: 29.6 pg/mL
HUVEC [2]
  Activity: inactive
HUVEC [3]
  Activity: inactive

## CN[C@H]1CC[C@H](N(Cc2cccc(-c3ccncc3)c2)C(=O)c2cc3ccccc3s2)CC1
[1]
  Activity: inactive
HUVEC [2]
  Activity: inactive
HUVEC [3]
  Activity: inactive

## O=C(c1sc2ccccc2c1Cl)N(Cc1ccnc2ccccc12)C1CCNCC1
[1]
  Activity: inactive
HUVEC [2]
  Activity: inactive
HUVEC [3]
  Activity: inactive

## O=C(c1sc2ccccc2c1Cl)N(Cc1cccs1)C1CCNCC1
[1]
  Activity: inactive
HUVEC [2]
  Activity: inactive
HUVEC [3]
  Activity: inactive

## CC(=O)Nc1ccc(CN(C(=O)c2sc3cccc(Cl)c3c2Cl)C2CCNCC2)cc1
[1]
  Activity: inactive
HUVEC [2]
  Activity: inactive
HUVEC [3]
  Activity: inactive

## O=C(c1sc2ccccc2c1Cl)N(Cc1ccco1)C1CCNCC1
[1]
  Activity: inactive
HUVEC [2]
  Activity: inactive
HUVEC [3]
  Activity: inactive

## CN[C@H]1CC[C@@H](N(Cc2cccc(-c3ccncc3)c2)C(=O)c2sc3cccc(Cl)c3c2Cl)CC1
Sonic hedgehog protein
  EC50: 7.6 nM
HUVEC [4]
  Activity: Non-toxic
HUVEC [2]
  Activity: inactive
HUVEC [3]
  Activity: inactive

## O=C(c1sc2cccc(Cl)c2c1Cl)N(Cc1ccco1)C1CCNCC1
[1]
  Activity: inactive
HUVEC [2]
  Activity: inactive
HUVEC [3]
  Activity: inactive

## CC(=O)Nc1ccc(CN(C(=O)c2sc3ccccc3c2Cl)C2CCNCC2)cc1
[1]
  Activity: inactive
HUVEC [2]
  Activity: inactive
HUVEC [3]
  Activity: inactive

## O=C(c1sc2cc(F)ccc2c1Cl)N(Cc1ccco1)C1CCNCC1
[1]
  Activity: inactive
HUVEC [2]
  Activity: inactive
HUVEC [3]
  Activity: inactive

## O=C(c1sc2cc(F)ccc2c1Cl)N(Cc1cccc(-c2ccncc2)c1)C1CCNCC1
[1]
  Activity: inactive
HUVEC [2]
  Activity: inactive
HUVEC [3]
  Activity: inactive

## CCOc1cc(C(=O)N(Cc2cccc(-c3ccncc3)c2)[C@H]2CC[C@H](NC)CC2)cc(OCC)c1OCC
[1]
  Activity: inactive
HUVEC [2]
  Activity: inactive
HUVEC [3]
  Activity: inactive

## CN[C@H]1CC[C@@H](N(Cc2cccc(-c3ccncc3)c2)C(=O)c2sc3ccccc3c2Cl)CC1
Sonic hedgehog protein
  EC50: 61.8 nM
HUVEC [4]
  Activity: Non-toxic
[6]
  Activity: Dose-dependent effect
[7]
  fold change (FC): 7
[9]
  Activity: 23.8 pg/mL
HUVEC [2]
  Activity: inactive
HUVEC [3]
  Activity: inactive

## N#Cc1ccc(CN(C(=O)c2sc3cccc(Cl)c3c2Cl)C2CCNCC2)cc1
[1]
  Activity: inactive
HUVEC [2]
  Activity: inactive
HUVEC [3]
  Activity: inactive

## CN[C@H]1CC[C@H](N(Cc2cccc(-c3ccncc3)c2)C(=O)c2sc3cccc(Cl)c3c2Cl)CC1
Sonic hedgehog protein
  EC50: 21.9 nM
HUVEC [4]
  Activity: Non-toxic
HUVEC [5]
  IC50: 250000 nM
[10]
  selectivity ratio: 10
[6]
  Activity: Dose-dependent effect
[7]
  fold change (FC): 7
[9]
  Activity: 32.4 pg/mL
HUVEC [2]
  Activity: inactive
HUVEC [3]
  Activity: inactive

## N#Cc1ccc(CN(C(=O)c2sc3cc(F)ccc3c2Cl)C2CCNCC2)cc1
[1]
  Activity: inactive
HUVEC [2]
  Activity: inactive
HUVEC [3]
  Activity: inactive

## O=C(c1sc2ccccc2c1Cl)N(Cc1cccc(Br)c1)C1CCNCC1
[1]
  Activity: inactive
HUVEC [2]
  Activity: inactive
HUVEC [3]
  Activity: inactive

## CN[C@H]1CC[C@H](N(Cc2cccc(-c3ccncc3)c2)C(=O)c2sc3cc(F)ccc3c2Cl)CC1
Sonic hedgehog protein
  EC50: 176 nM
HUVEC [4]
  Activity: Non-toxic
[6]
  Activity: Dose-dependent effect
[7]
  fold change (FC): 7
[9]
  Activity: 32.2 pg/mL
HUVEC [2]
  Activity: inactive
HUVEC [3]
  Activity: inactive

## CN[C@H]1CC[C@H](NCc2cccc(-c3ccncc3)c2)CC1
[1]
  Activity: inactive
HUVEC [2]
  Activity: inactive
HUVEC [3]
  Activity: inactive

## CC(=O)Nc1ccc(CN(C(=O)c2oc3ccccc3c2C)C2CCNCC2)cc1
[1]
  Activity: inactive
HUVEC [2]
  Activity: inactive
HUVEC [3]
  Activity: inactive

## Cc1c(C(=O)N(Cc2cccs2)C2CCNCC2)oc2ccccc12
[1]
  Activity: inactive
HUVEC [2]
  Activity: inactive
HUVEC [3]
  Activity: inactive

## O=C(c1sc2ccccc2c1Cl)N(Cc1cccc(-c2ccncc2)c1)C1CCNCC1
[1]
  Activity: inactive
HUVEC [2]
  Activity: inactive
HUVEC [3]
  Activity: inactive

## O=C(c1sc2cccc(Cl)c2c1Cl)N(Cc1cccc(-c2ccncc2)c1)C1CCNCC1
[1]
  Activity: inactive
HUVEC [2]
  Activity: inactive
HUVEC [3]
  Activity: inactive

## CN[C@H]1CC[C@H](N(Cc2cccc(-c3ccncc3)c2)C(=O)c2[nH]c3ccccc3c2Cl)CC1
Sonic hedgehog protein
  EC50: 118 nM
HUVEC [4]
  Activity: Non-toxic
HUVEC [2]
  Activity: inactive
HUVEC [3]
  Activity: inactive

## CN[C@H]1CC[C@H](N(Cc2ccncc2)C(=O)c2sc3ccccc3c2Cl)CC1
[1]
  Activity: inactive
HUVEC [2]
  Activity: inactive
HUVEC [3]
  Activity: inactive
